# Data from PMC6740333 (Bioconjugate chemistry, 2018).
# Read-outs that look alike come from different tables or passages of the source.
# Assays:
# [1] = Dispersion stability of surfactant-stabilized GNRs at high ionic strength; format: physicochemical; settings: 1 M NaCl
# Summary of the method: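 Citrate-stabilized gold nanorods were centrifuged and redispersed twice in 0.1 M NaCl containing millimolar zwitterionic sulfobetaine surfactant. Ionic strength was then raised with brine to 0.5 or 1.0 M. Dispersion stability was followed as retention of optical density, measured by absorbance spectrophotometry, after one day and one week.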
# MDCK cells = test: Cell viability assay; format: cell-based, canine; settings: read-out: Cell viability IC50, MTT, mean of triplicate
# Summary of the method: (§1)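 HepaRG, MDCK (canine kidney) or LLC-PK1 (pig kidney) cells were grown at 37°C, 5% CO2 in RPMI 1640 with 10% FBS, 1% glutamine and 1% penicillin–streptomycin. Cells were exposed for 24 h at 37°C to serial dilutions of sulfobetaine surfactant in medium (final-volume concentrations). MTT (0.5%) was added for 4 h, formazan was dissolved in DMSO 16 h in the dark, and A590 was read against medium-only controls. Triplicate.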
# HepaRG cells = test: Cell viability assay; format: cell-based, human
# Summary of the method: as §1
# SKOV-3 cells = test: Cell viability assay; format: cell-based; settings: Homo sapiens, SK-OV-3, 24 h, read-out: Cell viability IC50
# Summary of the method: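 SKOV-3 cells in folate-free RPMI 1640 (10% FBS, 1% penicillin–streptomycin) were seeded at 5,000 cells/100 μL and preincubated 24 h at 37°C, 5% CO2. Serial dilutions in medium (final-volume concentrations) were added for 24 h at 37°C. MTT (0.5%) was then added for 4 h, followed by DMSO solubilization 16 h at 25°C in the dark. A590 was normalized to medium-only cells. Triplicate.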
# LLC-PK1 cells = test: Cell viability assay; format: cell-based, pig; settings: read-out: Cell viability IC50; LLC-PK1, MTT, mean of triplicate
# Summary of the method: as §1
# [2] = read-out: Cell viability IC50, MTT, mean of triplicate
Structure (SMILES),retention of optical density of stabilized GNRs ([1]; after one day),retention of optical density of stabilized GNRs ([1]; after one week),IC50 (MDCK cells),IC50 (HepaRG cells; [2]),IC50 (SKOV-3 cells),"IC50 (HepaRG cells; Homo sapiens, read-out: Cell viability IC50)",IC50 (LLC-PK1 cells)
CCCCCCCCCCCCCCCC(=O)NCCC[N+](C)(C)CCCS(=O)(=O)[O-] [ASB-16],over 90%,80%,81 µM,58 µM,,,
"CCCCCCCCCCCCCCCCCC[N+](C)(C)CCCS(=O)(=O)[O-] [C18-SB, 3-(N,N-dimethyloctadecylammonio)sulfopropyl betaine]",over 90%,80%,56 µM,52 µM,,,
"CCCCCCCCCCCCCCCC[N+](C)(C)C [CTAB, cetyltrimethylammonium bromide]",,,,,8 µM,8 µM,
"CCCCCCCC/C=C\CCCCCCCC[N+](C)(C)CCCS(=O)(=O)[O-] [OSB, oleylsulfobetaine]",over 90%,80%,42 µM,32 µM,,,62 µM
CCCCCCCCCCCCCC(=O)NCCC[N+](C)(C)CCCS(=O)(=O)[O-] [ASB-14],over 90%,80%,120 µM,105 µM,,,
